Legend:
[1] = target: T1, Aminopeptidase N (Sus scrofa, UniProt P15145); assay: Inhibition of porcine kidney APN using L-leucine-p-nitroanilide as substrate after 30 mins by Dixon plot analysis
T1 sequence (P15145 whole entry): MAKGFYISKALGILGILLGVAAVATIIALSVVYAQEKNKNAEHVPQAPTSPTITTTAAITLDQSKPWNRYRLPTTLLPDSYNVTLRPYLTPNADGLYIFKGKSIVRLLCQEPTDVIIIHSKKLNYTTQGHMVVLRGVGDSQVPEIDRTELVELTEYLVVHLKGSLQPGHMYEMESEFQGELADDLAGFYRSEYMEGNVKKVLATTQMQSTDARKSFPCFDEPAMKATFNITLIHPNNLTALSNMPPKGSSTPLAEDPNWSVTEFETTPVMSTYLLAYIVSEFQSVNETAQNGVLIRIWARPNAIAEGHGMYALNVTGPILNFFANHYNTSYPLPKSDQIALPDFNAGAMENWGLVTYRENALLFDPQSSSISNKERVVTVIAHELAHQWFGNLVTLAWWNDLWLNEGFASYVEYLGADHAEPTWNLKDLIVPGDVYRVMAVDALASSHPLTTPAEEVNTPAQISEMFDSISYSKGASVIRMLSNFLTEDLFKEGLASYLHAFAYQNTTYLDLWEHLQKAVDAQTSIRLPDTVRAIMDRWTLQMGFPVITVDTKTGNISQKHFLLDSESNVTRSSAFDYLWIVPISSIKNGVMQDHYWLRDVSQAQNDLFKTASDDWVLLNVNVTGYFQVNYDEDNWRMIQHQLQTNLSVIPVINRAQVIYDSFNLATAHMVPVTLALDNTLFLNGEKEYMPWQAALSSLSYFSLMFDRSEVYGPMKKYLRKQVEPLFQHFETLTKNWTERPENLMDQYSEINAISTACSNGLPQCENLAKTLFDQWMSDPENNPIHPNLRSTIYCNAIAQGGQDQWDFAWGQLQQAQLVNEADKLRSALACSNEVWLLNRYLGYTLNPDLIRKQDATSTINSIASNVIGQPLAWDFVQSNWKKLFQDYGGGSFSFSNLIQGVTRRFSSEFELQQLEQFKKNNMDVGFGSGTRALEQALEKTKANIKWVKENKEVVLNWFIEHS

[2] = target: T2, Cytosol aminopeptidase (Bos taurus, UniProt P00727); assay: Inhibition of bovine kidney cytosolic leucine aminopeptidase using L-leucine-p-nitroanilide as substrate after 30 mins by Dixon plot analysis
T2 sequence (P00727 whole entry): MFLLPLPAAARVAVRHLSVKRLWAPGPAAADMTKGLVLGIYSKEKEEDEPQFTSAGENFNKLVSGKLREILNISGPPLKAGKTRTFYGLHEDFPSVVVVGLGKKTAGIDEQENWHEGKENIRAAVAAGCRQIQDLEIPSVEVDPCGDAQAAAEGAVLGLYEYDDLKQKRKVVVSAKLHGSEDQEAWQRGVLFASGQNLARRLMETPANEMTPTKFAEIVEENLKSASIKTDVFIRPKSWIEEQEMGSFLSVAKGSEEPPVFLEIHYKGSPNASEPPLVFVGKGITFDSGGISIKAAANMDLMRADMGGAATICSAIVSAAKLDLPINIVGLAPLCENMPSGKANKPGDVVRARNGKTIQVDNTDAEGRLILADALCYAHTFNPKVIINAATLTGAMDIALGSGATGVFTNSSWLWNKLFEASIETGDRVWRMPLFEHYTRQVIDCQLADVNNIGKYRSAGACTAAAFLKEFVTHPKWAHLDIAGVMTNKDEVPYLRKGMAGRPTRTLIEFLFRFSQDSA
Outline: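 Cytosolic leucine aminopeptidase, purified by a published procedure, 20 Units per assay in 0.1 M Tris-HCl, 0.1 mM ZnCl2, 5 mM MnCl2, 1 M KCl, pH 8.0, at 30 °C. […] Ki came from Dixon plots of racemates.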

[3] = target: Bacterial leucyl aminopeptidase (Vibrio proteolyticus, UniProt Q01693); assay: Inhibition of Aeromonas proteolytica aminopeptidase using L-leucine-p-nitroanilide as substrate after 30 mins by Dixon plot analysis
Bacterial leucyl aminopeptidase, sequence (Q01693 whole entry): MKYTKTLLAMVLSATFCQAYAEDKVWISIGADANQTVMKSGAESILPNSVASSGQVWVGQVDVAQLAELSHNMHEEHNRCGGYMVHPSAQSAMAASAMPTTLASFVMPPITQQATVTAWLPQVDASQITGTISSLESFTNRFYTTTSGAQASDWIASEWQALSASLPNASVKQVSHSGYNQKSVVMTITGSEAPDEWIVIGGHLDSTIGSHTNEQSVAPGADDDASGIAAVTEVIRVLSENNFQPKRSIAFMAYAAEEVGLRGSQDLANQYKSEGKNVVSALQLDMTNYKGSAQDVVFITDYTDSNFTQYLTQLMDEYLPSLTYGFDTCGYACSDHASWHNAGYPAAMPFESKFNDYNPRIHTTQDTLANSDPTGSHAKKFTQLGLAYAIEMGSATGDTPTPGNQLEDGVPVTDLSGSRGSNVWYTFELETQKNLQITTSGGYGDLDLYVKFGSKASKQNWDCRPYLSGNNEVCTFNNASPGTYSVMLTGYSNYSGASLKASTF
Outline: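 Commercial Aeromonas proteolytica aminopeptidase, 2 mUnits per assay in 0.05 M Tris-HCl pH 7.5, 30 °C, started by adding enzyme. L-leucine-p-nitroanilide was set at its Km (0.02 mM). Release of p-nitroanilide was read continuously at 405 nm over 30 min for initial velocities. Ki was taken from Dixon plots, with racemic compounds tested up to their solubility limit.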

Compound | Ki [1] [µM] | Ki [2] [µM] | Ki [3] [µM]
NC1CCc2c(Br)ccc(Br)c2CC1=O (racemic) | 0.006 | > 100 | –
NC1CCc2c(Cl)cccc2CC1=O (racemic) | – | > 100 | > 100
NC1CCc2ccc3ccccc3c2CC1=O (racemic) | 0.1 | > 100 | > 100
NC1CCc2ccccc2CC1=O (racemic) | – | > 100 | 900
NC1CCc2cccc(Br)c2CC1=O (racemic) | – | > 100 | 213
NC1CCc2c(-c3ccccc3)ccc(-c3ccccc3)c2CC1=O (racemic) | 0.04 | 50 | > 100
NC1CCc2c(ccc3ccccc23)CC1=O (racemic) | 0.04 | > 100 | > 100
NC1CCc2c(Br)cccc2CC1=O (racemic) | – | > 100 | > 100

Further lines, results first:

Ki [1] [µM] | Ki [2] [µM] | Ki [3] [µM] | Compound
– | 70 | 39 | NC1CCc2c(Br)ccc(-c3ccccc3)c2CC1=O (racemic)
– | > 100 | 28 | NC1CCc2cccc(-c3ccccc3)c2CC1=O (racemic)
– | > 100 | > 100 | NC1CCc2c(cccc2-c2ccccc2)CC1=O (racemic)
0.07 | > 100 | > 100 | NC1CCc2c(-c3ccccc3)ccc(Br)c2CC1=O (racemic)

Source: ChEMBL document CHEMBL1821575, “A novel amino-benzosuberone derivative is a picomolar inhibitor of mammalian aminopeptidase N/CD13” (Bioorg Med Chem, 2011)
